Columns and labels:
[1] = target: T1, Cannabinoid receptor 2 (Homo sapiens, UniProt P34972); assay: Displacement of [3H]CP-55940 from human recombinant cannabinoid CB2 receptor expressed in HEK293 cells at 10 uM; assay type: cell-based
Outline: (§1)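 Competition vs 0.5 nM [3H]CP55,940 using commercial HEK293 EBNA membranes expressing human CB2, 50 µg protein/well, in 50 mM Tris-HCl pH 7.4, 3 mM MgCl2, 0.1% BSA; 2.5% DMSO final; rt, 2 h, started by protein; nonspecific with 10 µM unlabeled CP55,940; GF/C filtration, scintillation counting; ≥3 experiments in duplicate.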

[2] = target: Cannabinoid receptor 1 (Rattus norvegicus) (UniProt P20272); assay: Displacement of [3H]CP-55940 from cannabinoid CB1 receptor in rat brain cortical membrane at 10 uM; assay type: cell membranes
Outline: as §1, with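 “on rat brain cortical” for “using commercial HEK293 EBNA”, “(cortex homogenized in 0.32 M sucrose, differentially centrifuged),” for “expressing human CB2,”, “triplicate.” for “duplicate.”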

[3] = target: Cannabinoid receptor 1 (Rattus norvegicus, UniProt P20272); assay: Displacement of [3H]CP-55940 from cannabinoid CB1 receptor in rat brain cortical membrane; assay type: cell membranes
[4] = target: T1, Cannabinoid receptor 2; assay: Displacement of [3H]CP-55940 from human recombinant cannabinoid CB2 receptor expressed in HEK293 cells; assay type: cell-based
[5] = target: Cannabinoid receptor 1 (Rattus norvegicus) (UniProt P20272); assay: Antagonist activity at cannabinoid CB1 receptor in rat brain cortical membrane assessed as effect on GTPgammaS binding at 30 uM by liquid scintillation counting relative to CP-55940; assay type: functional, cell membranes; set-up: scale not given: the % may be the effect or the level left
[6] = target: Cannabinoid receptor 1 (Homo sapiens) (UniProt P21554); assay: Inverse agonist activity at human recombinant cannabinoid CB1 receptor expressed in HEK293 cells assessed as decrease in GTPgammaS binding at 30 uM by liquid scintillation counting relative to CP-55940; assay type: functional, cell-based; set-up: scale not given: the % may be the effect or the level left
Chain of Cannabinoid receptor 1 (Homo sapiens) (P21554 whole entry): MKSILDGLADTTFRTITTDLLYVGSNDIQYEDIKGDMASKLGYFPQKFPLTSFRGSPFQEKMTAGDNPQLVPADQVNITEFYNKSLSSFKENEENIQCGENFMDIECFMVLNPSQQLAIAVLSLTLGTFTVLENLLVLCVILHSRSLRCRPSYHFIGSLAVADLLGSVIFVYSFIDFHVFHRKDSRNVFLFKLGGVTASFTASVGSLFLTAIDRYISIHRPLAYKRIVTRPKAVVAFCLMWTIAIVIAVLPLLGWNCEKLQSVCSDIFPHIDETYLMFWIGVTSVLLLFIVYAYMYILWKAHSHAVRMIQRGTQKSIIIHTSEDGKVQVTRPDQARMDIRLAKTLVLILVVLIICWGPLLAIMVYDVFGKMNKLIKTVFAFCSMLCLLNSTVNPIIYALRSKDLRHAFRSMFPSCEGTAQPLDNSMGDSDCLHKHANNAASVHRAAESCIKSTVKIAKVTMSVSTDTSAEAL

T1 sequence (P34972 whole entry): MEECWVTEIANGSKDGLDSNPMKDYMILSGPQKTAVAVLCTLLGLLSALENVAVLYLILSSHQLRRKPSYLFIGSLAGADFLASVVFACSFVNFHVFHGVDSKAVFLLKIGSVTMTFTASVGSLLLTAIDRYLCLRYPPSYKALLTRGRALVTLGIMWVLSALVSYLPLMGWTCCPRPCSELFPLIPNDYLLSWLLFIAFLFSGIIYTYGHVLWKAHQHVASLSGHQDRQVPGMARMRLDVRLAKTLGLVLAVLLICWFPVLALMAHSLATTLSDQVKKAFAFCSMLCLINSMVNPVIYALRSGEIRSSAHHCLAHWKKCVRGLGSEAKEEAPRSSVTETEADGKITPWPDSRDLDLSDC
Chain of Cannabinoid receptor 1 (Rattus norvegicus) (P20272 whole entry): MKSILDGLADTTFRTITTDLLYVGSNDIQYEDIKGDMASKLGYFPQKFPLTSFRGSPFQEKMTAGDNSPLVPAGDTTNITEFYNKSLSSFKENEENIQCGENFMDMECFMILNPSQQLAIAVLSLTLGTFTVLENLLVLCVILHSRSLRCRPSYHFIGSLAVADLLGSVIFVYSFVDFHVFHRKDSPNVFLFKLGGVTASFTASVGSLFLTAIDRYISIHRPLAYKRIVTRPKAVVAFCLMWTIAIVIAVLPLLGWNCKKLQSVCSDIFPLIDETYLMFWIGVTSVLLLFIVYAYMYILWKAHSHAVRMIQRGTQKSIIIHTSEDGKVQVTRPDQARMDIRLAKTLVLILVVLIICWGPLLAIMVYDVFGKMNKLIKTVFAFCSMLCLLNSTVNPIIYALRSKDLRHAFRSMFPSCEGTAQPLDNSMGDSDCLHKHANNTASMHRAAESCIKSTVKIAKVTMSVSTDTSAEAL
Chain of Cannabinoid receptor 1 (P20272 whole entry): as above

| Activity [5] [%] | Activity [6] [%] | SMILES | Activity [1] [%] | Activity [2] [%] | Ki [3] [µM] | Ki [4] [µM] |
| --- | --- | --- | --- | --- | --- | --- |
| – | – | COc1ccc2cc(Cc3ccccc3)c(=O)oc2c1 | 33 | 31 | > 10 | > 10 |
| -2 | -16 | COc1ccccc1Cc1cc2c(OC)cc(C)cc2oc1=O | – | – | 0.738 | 1.03 |
| – | – | O=c1oc2ccccc2cc1Cc1ccccc1 | 28 | 18 | > 10 | > 10 |
| – | – | COc1ccc2oc(=O)c(C)cc2c1 | 7 | 15 | > 10 | ≥ 10 |
| – | – | COc1ccccc1Cc1cc2c(C(C)C)ccc(C)c2oc1=O | – | – | 6.18 | 5.67 |
| – | – | COc1ccc(Br)c2c1C=C(C(C)=O)C(C)O2 (centres undefined) | 7 | 34 | > 10 | > 10 |
| – | – | COc1cccc(Cc2cc3c(OC)cc(C)cc3oc2=O)c1 | – | – | 4.11 | 3.37 |
| – | – | COc1cc(C)cc2oc(=O)c(Cc3ccc(C)cc3)cc12 | – | – | 9.14 | 4.76 |
| – | – | O=c1oc2ccc([N+](=O)[O-])cc2cc1Cc1ccccc1 | 15 | 32 | > 10 | > 10 |
| – | – | COc1cc(C)cc2oc(=O)c(Cc3ccccc3C)cc12 | – | – | 1.17 | 2.16 |
| – | – | COc1cc(C)cc2oc(=O)c(Cc3ccccc3Cl)cc12 | – | – | 0.978 | 1.54 |
| – | – | COc1cccc2cc(Cc3ccccc3)c(=O)oc12 | 25 | 6 | ≥ 10 | ≥ 10 |
| – | – | Cc1cc2c(ccc3ccccc32)oc1=O | 2 | 10 | > 10 | ≥ 10 |
| – | – | O=C1C2=Cc3ccccc3OC2CC/C1=C\c1ccccc1O (centres undefined) | 37 | – | 4.9 | > 10 |
| – | – | CC1(C)Oc2c(cccc2-c2ccccc2)C=C1C=O | 3 | 46 | ≥ 10 | > 10 |
| – | – | COc1cc(Br)cc2cc(C)c(=O)oc12 | 9 | 17 | > 10 | > 10 |
| – | – | COc1ccc(Br)c2oc(=O)c(Cc3ccccc3)cc12 | 29 | 39 | > 10 | > 10 |
| – | – | Cc1cc2cc(I)ccc2oc1=O | 10 | 12 | > 10 | > 10 |

| Activity [5] [%] | Activity [6] [%] | SMILES | Activity [1] [%] | Activity [2] [%] | Ki [3] [µM] | Ki [4] [µM] |
| --- | --- | --- | --- | --- | --- | --- |
| – | – | COc1ccc2oc(=O)c(Cc3ccccc3)cc2c1 | 37 | 8 | ≥ 10 | > 10 |
| – | – | COc1cc(C)cc2oc(=O)c(Cc3ccc(Cl)cc3)cc12 | – | – | 2.08 | 9.39 |
| – | – | COc1ccccc1Cc1cc2c(OC)ccc(C)c2oc1=O | – | – | 12.3 | 3.65 |
| 2 | -19 | Cc1c(C(=O)NN2CCOCC2)nn(-c2ccc(Cl)cc2Cl)c1-c1ccc(I)cc1 | – | – | – | – |
| – | – | COc1ccccc1Cc1cc2c(OC)cccc2oc1=O | – | – | 9.57 | 3.49 |
| – | – | Cc1cc2cc(Cl)cc(Br)c2oc1=O | 3 | 8 | ≥ 10 | ≥ 10 |
| – | – | COc1cccc2oc(=O)c(Cc3ccccc3)cc12 | 28 | – | 19.1 | > 10 |
| 15 | -21 | O=c1oc2ccc3ccccc3c2cc1Cc1ccccc1 | 59 | – | 4.19 | ≥ 10 |
| 13 | -10 | COc1ccc(Cc2cc3c(OC)cc(C)cc3oc2=O)cc1 | – | – | 6.14 | 5.81 |
| – | – | COc1cccc2cc(C)c(=O)oc12 | 4 | 6 | ≥ 10 | > 10 |
| – | – | Cc1cc2c(C(C)C)ccc(C)c2oc1=O | 0 | 26 | > 10 | > 10 |
| – | – | COc1ccc(Cc2cc3c(OC)cc(C)cc3oc2=O)c(OC)c1 | – | – | 6.23 | 2.78 |
| – | – | COc1cc(C)cc2oc(=O)c(Cc3ccccc3O)cc12 | – | – | 1.1 | 5.24 |
| – | – | CCOC(=O)/C(=C/C=C/c1ccccc1)C(=O)Oc1c(C2SCCS2)ccc2c1C=CC(C)(C)O2 | 22 | – | 1.37 | > 10 |
| – | – | O=c1oc2ccc(I)cc2cc1Cc1ccccc1 | 44 | 31 | > 10 | ≥ 10 |
| – | – | COc1ccc2cc(C)c(=O)oc2c1 | 2 | 1 | ≥ 10 | ≥ 10 |
| – | – | COc1ccccc1Cc1cc2c(ccc3ccccc32)oc1=O | – | 41 | > 10 | 2.06 |

| SMILES | Activity [5] [%] | Activity [6] [%] | Activity [1] [%] | Activity [2] [%] | Ki [3] [µM] | Ki [4] [µM] |
| --- | --- | --- | --- | --- | --- | --- |
| Cc1ccc(C(C)C)c2cc(Cc3ccccc3)c(=O)oc12 | 19 | -9 | – | – | 2.76 | 4.27 |
| COc1cc(C)cc2oc(=O)c(Cc3ccccc3)cc12 | 3 | -8 | 45 | – | 3.46 | ≥ 10 |
